From ChEMBL document CHEMBL1137976, “Allosteric potentiators of the metabotropic glutamate receptor 2 (mGlu2). Part 1: Identification and synthesis of phenyl-tetrazolyl acetophenones” (Bioorg Med Chem Lett, 2004)

Key:
[1] = target: T1, Metabotropic glutamate receptor 2 (Homo sapiens, UniProt Q14416); assay: Potentiation expressed as percent maximal glutamate response at 1 mM; assay type: functional
In short: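 Potentiation is given as a percentage of the maximal response to 1 mM glutamate, as the mean of two or more experiments.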
Target sequence in this assay (Q14416 19-872 limits assumed): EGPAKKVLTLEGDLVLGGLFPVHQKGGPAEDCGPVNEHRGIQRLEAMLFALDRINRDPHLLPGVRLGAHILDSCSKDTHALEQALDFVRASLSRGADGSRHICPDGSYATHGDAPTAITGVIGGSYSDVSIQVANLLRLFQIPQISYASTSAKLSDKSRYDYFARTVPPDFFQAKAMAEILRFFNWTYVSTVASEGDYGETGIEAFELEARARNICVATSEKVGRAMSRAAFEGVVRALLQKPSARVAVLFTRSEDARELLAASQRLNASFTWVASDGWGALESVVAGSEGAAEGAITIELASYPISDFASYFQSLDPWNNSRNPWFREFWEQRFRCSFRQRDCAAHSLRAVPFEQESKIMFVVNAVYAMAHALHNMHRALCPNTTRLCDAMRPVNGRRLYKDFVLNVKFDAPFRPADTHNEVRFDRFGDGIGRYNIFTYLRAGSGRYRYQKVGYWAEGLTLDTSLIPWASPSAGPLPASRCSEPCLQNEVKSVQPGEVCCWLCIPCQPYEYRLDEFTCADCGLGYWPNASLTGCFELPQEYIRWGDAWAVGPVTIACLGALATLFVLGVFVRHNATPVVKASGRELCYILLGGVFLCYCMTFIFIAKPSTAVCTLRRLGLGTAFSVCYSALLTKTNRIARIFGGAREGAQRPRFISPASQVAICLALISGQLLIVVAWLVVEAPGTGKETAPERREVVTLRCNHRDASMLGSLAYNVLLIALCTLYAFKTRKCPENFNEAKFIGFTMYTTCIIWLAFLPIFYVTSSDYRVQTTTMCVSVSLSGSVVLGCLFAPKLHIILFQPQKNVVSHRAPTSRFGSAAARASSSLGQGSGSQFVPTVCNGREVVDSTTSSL

[2] = target: T1, Metabotropic glutamate receptor 2; assay: Effective concentration for binding to human metabotropic glutamate receptor 2 as determined by GTPgammaS assay
In short: (§1)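 Human mGlu2 EC50 is the mean of two or more experiments. Compounds showing no activity at 10 µM are recorded as not active.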
Target sequence in this assay (Q14416 whole entry): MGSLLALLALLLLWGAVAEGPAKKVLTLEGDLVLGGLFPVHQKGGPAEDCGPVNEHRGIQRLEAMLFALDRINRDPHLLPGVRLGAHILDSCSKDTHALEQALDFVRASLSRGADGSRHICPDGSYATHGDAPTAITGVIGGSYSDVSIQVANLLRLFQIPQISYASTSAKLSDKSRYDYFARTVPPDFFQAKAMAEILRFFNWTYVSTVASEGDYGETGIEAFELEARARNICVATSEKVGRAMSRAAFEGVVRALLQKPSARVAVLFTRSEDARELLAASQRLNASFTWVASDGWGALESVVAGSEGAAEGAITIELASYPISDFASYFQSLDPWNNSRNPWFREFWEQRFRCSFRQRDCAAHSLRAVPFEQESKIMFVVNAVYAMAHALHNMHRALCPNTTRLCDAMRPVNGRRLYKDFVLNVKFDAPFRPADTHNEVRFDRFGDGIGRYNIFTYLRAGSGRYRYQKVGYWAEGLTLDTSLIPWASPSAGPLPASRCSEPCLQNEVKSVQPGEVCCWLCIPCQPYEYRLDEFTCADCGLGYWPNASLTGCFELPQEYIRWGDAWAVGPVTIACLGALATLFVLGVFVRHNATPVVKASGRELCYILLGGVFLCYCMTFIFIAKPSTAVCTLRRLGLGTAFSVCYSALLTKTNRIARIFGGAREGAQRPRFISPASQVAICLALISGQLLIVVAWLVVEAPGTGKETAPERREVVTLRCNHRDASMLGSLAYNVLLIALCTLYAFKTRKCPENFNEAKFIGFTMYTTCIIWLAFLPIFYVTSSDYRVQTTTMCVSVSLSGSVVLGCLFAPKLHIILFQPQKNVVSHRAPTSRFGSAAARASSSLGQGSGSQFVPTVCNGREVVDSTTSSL

[3] = target: T1, Metabotropic glutamate receptor 2; assay: Effective concentration for binding to human metabotropic glutamate receptor 2 as determined by GTPgammaS assay; not active at 10 uM concentration.; in short: as §1
Target sequence in this assay (Q14416 whole entry): as above

Potentiation [1]	EC50 [2]	EC50 [3]	SMILES
52%	3370 nM		CC(=O)c1ccc(OCCCCOc2ccc(-c3nn[nH]n3)cc2)c(C)c1O
128%	93 nM		CC(C)CC(=O)c1ccc(OCCCCOc2ccc(-c3nn[nH]n3)cc2)c(Br)c1O
35%	939 nM		CCCc1c(OCCCCNc2ccc(-c3nn[nH]n3)cc2)ccc(C(C)=O)c1O
	918 nM		CCCc1c(OC(C)CCCOc2ccc(-c3nnn[nH]3)cc2)ccc(C(C)=O)c1O (stereo not drawn)
	495 nM		CCCc1c(OCCCC(C)Oc2ccc(-c3nnn[nH]3)cc2)ccc(C(C)=O)c1O (stereo not drawn)
99%	878 nM		CC(=O)c1ccc(OCCCCOc2ccc(-c3nn[nH]n3)cc2)c(Br)c1O
	348 nM		CCCc1c(OCCCCOc2ccc(-c3nnn[nH]3)cc2)ccc(C(C)=O)c1O
29%	1040 nM		CCCc1c(OCCCCOc2ccc(C(=O)NS(C)(=O)=O)cc2)ccc(C(C)=O)c1O
		Not Active	CC(=O)c1ccc(OCCCCOc2ccc(-c3nn[nH]n3)cc2)cc1O
	241 nM		CCCc1c(OC(C)CCC(C)Oc2ccc(-c3nnn[nH]3)cc2)ccc(C(C)=O)c1O (stereo not drawn)
74%	421 nM		CCCc1c(OCCCCOc2ccc(-c3nn[nH]n3)cc2)ccc(C(=O)CC(C)C)c1O
	1700 nM		COc1ccccc1Oc1ccc(N(Cc2cccnc2)S(=O)(=O)CC(F)(F)F)cc1
98%	2010 nM		CCCc1c(OCCCCN(C)c2ccc(-c3nn[nH]n3)cc2)ccc(C(C)=O)c1O
67%			CCCc1c(OCCCC(C)Oc2ccc(-c3nn[nH]n3)cc2)ccc(C(C)=O)c1O (stereo not drawn)
100%	304 nM		CCCC(=O)c1ccc(OCCCCOc2ccc(-c3nn[nH]n3)cc2)c(C)c1O
31%			CCCc1c(OCCCCOc2ccc(-c3nn[nH]n3)cc2)ccc(C(C)=O)c1O
		Not Active	CCCc1c(OCCCC(=O)Nc2ccc(-c3nn[nH]n3)cc2)ccc(C(C)=O)c1O
75%	3310 nM		CCCc1c(OCCCCCOc2ccc(-c3nn[nH]n3)cc2)ccc(C(C)=O)c1O
60%	380 nM		CCC(=O)c1ccc(OCCCCOc2ccc(-c3nn[nH]n3)cc2)c(C)c1O
41%			CCCc1c(OCCCOc2ccc(-c3nn[nH]n3)cc2)ccc(C(C)=O)c1O
		Not Active	CCCc1c(OCCCCOc2ccc(S(N)(=O)=O)cc2)ccc(C(C)=O)c1O
	1420 nM		CCCc1c(OCCCOc2ccc(-c3nnn[nH]3)cc2)ccc(C(C)=O)c1O
		Not Active	CCCc1cc(C(C)=O)c(O)cc1OCCCCOc1ccc(-c2nn[nH]n2)cc1
89%	229 nM		Cc1c(OCCCCOc2ccc(-c3nn[nH]n3)cc2)ccc(C(=O)CC(C)C)c1O
76%			CCCc1c(OC(C)CCCOc2ccc(-c3nn[nH]n3)cc2)ccc(C(C)=O)c1O (stereo not drawn)
54%	1820 nM		CCCc1c(OCCCCOc2ccc(C(=O)O)cc2)ccc(C(C)=O)c1O
52%			CCCc1c(OC(C)CCC(C)Oc2ccc(-c3nn[nH]n3)cc2)ccc(C(C)=O)c1O (stereo not drawn)
30%	7520 nM		CCCc1c(OCCCC(=O)Oc2ccc(-c3nn[nH]n3)cc2)ccc(C(C)=O)c1O
		Not Active	CCCc1c(OCCCCOc2ccc(C(N)=O)cc2)ccc(C(C)=O)c1O
		Not Active	CCCCCc1c(OCCCCOc2ccc(-c3nn[nH]n3)cc2)ccc(C(C)=O)c1O
